Assay results as given in ChEMBL document CHEMBL5303300, “EUbOPEN Chemogenomics Library - Multiplex” (2023).
Several values for one entry are separate records, joined by “and”; a condition that tells them apart may be missing. Equal entries are not always repeated.

Experiments:
HEK-293T = assay: Multiplex assay against HEK293T; assay type: toxicity, cell-based; details: human, number of replicates 2
Summary of the method: (§1)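 Live cells carried four stains from seeding: Hoechst33342, BioTracker Green Microtubule Cytoskeleton Dye, MitoTracker Red and Annexin V Alexa Fluor 680. They were imaged on a CQ1 microscope at 37°C and 5% CO2 after compound addition. Using CellPathfinder machine-learning gating, cells were split into Hoechst high-intensity objects or normal cells, normal cells into healthy, pyknosed or fragmented nuclei, and pyknosed cells into mitotic or apoptotic; tubulin, mitochondrial-mass and membrane-permeability phenotypes are per cents of healthy-nucleus cells.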

U2OS = assay: Multiplex assay against U2OS; assay type: toxicity, cell-based; details: human, number of replicates 2; summary of the method: as §1
[1] = 24 h, 1 µM, compound concentration 1 uM
[2] = 24 h, 10 µM, compound concentration 10 uM
[3] = 48 h, 1 µM, compound concentration 1 uM
[4] = 48 h, 10 µM, compound concentration 10 uM
[5] = 12 h, 1 µM, compound concentration 1 uM
[6] = 12 h, 10 µM, compound concentration 10 uM

COc1cc(N2CCN(C)CC2)ccc1Nc1ncc2c(n1)N(C)c1ccccc1C(=O)N2CC(F)(F)F
Population Mitochondria Different-Phenotype (%) (HEK-293T; [1]): 8% and 9%
Population Mitotic Cells (%) (HEK-293T; [1]): 72% and 67%
Population Normal (%) (HEK-293T; [1]): 92%
Population Pyknosed Nuclei (%) (HEK-293T; [1]): 5% and 7%
Population Tubulin-Different-Phenotype (%) (HEK-293T; [1]): 68%
Total Cell Count (HEK-293T; [1]): 1356 and 1127
Population Apoptotic (%) (HEK-293T; [2]): 42% and 49%
Population Fragmented Nuclei (%) (HEK-293T; [2]): 3% and 4%
Population Healthy Nuclei (%) (HEK-293T; [2]): 80% and 83%
Population Hoechst High Intensity Objects (%) (HEK-293T; [2]): 6% and 11%
Population Membrane Permeable-Phenotype (%) (HEK-293T; [2]): 2% and 1%
Population Mitochondria Different-Phenotype (%) (HEK-293T; [2]): 60% and 59%
Population Mitotic Cells (%) (HEK-293T; [2]): 57% and 50%
Population Normal (%) (HEK-293T; [2]): 93% and 88%
Population Pyknosed Nuclei (%) (HEK-293T; [2]): 16% and 12%
Population Tubulin-Different-Phenotype (%) (HEK-293T; [2]): 95%
Total Cell Count (HEK-293T; [2]): 451 and 561
Population Fragmented Nuclei (%) (HEK-293T; [3]): 10% and 14%
Population Healthy Nuclei (%) (HEK-293T; [3]): 86% and 82%
Population Hoechst High Intensity Objects (%) (HEK-293T; [3]): 11% and 10%
Population Membrane Permeable-Phenotype (%) (HEK-293T; [3]): 4% and 6%
Population Mitochondria Different-Phenotype (%) (HEK-293T; [3]): 2% and 0%
Population Mitotic Cells (%) (HEK-293T; [3]): 82% and 95%
Population Normal (%) (HEK-293T; [3]): 88% and 89%
Population Pyknosed Nuclei (%) (HEK-293T; [3]): 3%
Population Tubulin-Different-Phenotype (%) (HEK-293T; [3]): 51% and 48%
Total Cell Count (HEK-293T; [3]): 2136 and 2988
Population Apoptotic (%) (HEK-293T; [4]): 50% and 55%
Population Fragmented Nuclei (%) (HEK-293T; [4]): 4% and 5%
Population Healthy Nuclei (%) (HEK-293T; [4]): 79% and 83%
Population Hoechst High Intensity Objects (%) (HEK-293T; [4]): 8% and 11%
Population Membrane Permeable-Phenotype (%) (HEK-293T; [4]): 7% and 11%
Population Mitochondria Different-Phenotype (%) (HEK-293T; [4]): 37% and 31%
Population Mitotic Cells (%) (HEK-293T; [4]): 50% and 44%
Population Normal (%) (HEK-293T; [4]): 91% and 88%
Population Pyknosed Nuclei (%) (HEK-293T; [4]): 15% and 11%
Population Tubulin-Different-Phenotype (%) (HEK-293T; [4]): 91% and 94%
Total Cell Count (HEK-293T; [4]): 580 and 656
Population Apoptotic (%) (U2OS; [5]): 80% and 51%
Population Fragmented Nuclei (%) (U2OS; [5]): 11% and 4%
Population Healthy Nuclei (%) (U2OS; [5]): 76% and 82%
Population Hoechst High Intensity Objects (%) (U2OS; [5]): 0%
Population Membrane Permeable-Phenotype (%) (U2OS; [5]): 3%
Population Mitotic Cells (%) (U2OS; [5]): 20% and 48%
Population Normal (%) (U2OS; [5]): 100% and 99%
Population Pyknosed Nuclei (%) (U2OS; [5]): 11% and 12%
Population Tubulin-Different-Phenotype (%) (U2OS; [5]): 21% and 22%
Population Apoptotic (%) (U2OS; [6]): 64% and 53%
Population Healthy Nuclei (%) (U2OS; [6]): 45% and 78%
Population Hoechst High Intensity Objects (%) (U2OS; [6]): 0%
Population Membrane Permeable-Phenotype (%) (U2OS; [6]): 17% and 28%
Population Mitochondria Different-Phenotype (%) (U2OS; [6]): 58% and 54%
Population Mitotic Cells (%) (U2OS; [6]): 35% and 46%
Population Normal (%) (U2OS; [6]): 100%
Population Pyknosed Nuclei (%) (U2OS; [6]): 37% and 19%
Population Tubulin-Different-Phenotype (%) (U2OS; [6]): 88% and 85%
Population Apoptotic (%) (U2OS; [1]): 66% and 68%
Population Healthy Nuclei (%) (U2OS; [1]): 69% and 83%
Population Hoechst High Intensity Objects (%) (U2OS; [1]): 0%
Population Membrane Permeable-Phenotype (%) (U2OS; [1]): 3% and 1%
Population Mitochondria Different-Phenotype (%) (U2OS; [1]): 18% and 19%
Population Mitotic Cells (%) (U2OS; [1]): 33% and 31%
Population Normal (%) (U2OS; [1]): 100% and 99%
Population Pyknosed Nuclei (%) (U2OS; [1]): 15% and 13%
Population Tubulin-Different-Phenotype (%) (U2OS; [1]): 11% and 30%
Population Apoptotic (%) (U2OS; [2]): 73%
Population Fragmented Nuclei (%) (U2OS; [2]): 15% and 6%
Population Healthy Nuclei (%) (U2OS; [2]): 39% and 55%
Population Hoechst High Intensity Objects (%) (U2OS; [2]): 0%
Population Membrane Permeable-Phenotype (%) (U2OS; [2]): 30% and 44%
Population Mitochondria Different-Phenotype (%) (U2OS; [2]): 69% and 73%
Population Mitotic Cells (%) (U2OS; [2]): 26%
Population Normal (%) (U2OS; [2]): 100%
Population Pyknosed Nuclei (%) (U2OS; [2]): 45% and 37%
Population Tubulin-Different-Phenotype (%) (U2OS; [2]): 92% and 95%
Population Apoptotic (%) (U2OS; [3]): 66% and 72%
Population Healthy Nuclei (%) (U2OS; [3]): 62% and 84%
Population Hoechst High Intensity Objects (%) (U2OS; [3]): 0%
Population Membrane Permeable-Phenotype (%) (U2OS; [3]): 2% and 3%
Population Mitochondria Different-Phenotype (%) (U2OS; [3]): 2% and 11%
Population Mitotic Cells (%) (U2OS; [3]): 33% and 27%
Population Normal (%) (U2OS; [3]): 100% and 99%
Population Pyknosed Nuclei (%) (U2OS; [3]): 22% and 12%
Population Tubulin-Different-Phenotype (%) (U2OS; [3]): 29% and 37%
Population Apoptotic (%) (U2OS; [4]): 83% and 86%
Population Fragmented Nuclei (%) (U2OS; [4]): 26% and 11%
Population Hoechst High Intensity Objects (%) (U2OS; [4]): 2% and 0%
Population Membrane Permeable-Phenotype (%) (U2OS; [4]): 85% and 66%
Population Mitochondria Different-Phenotype (%) (U2OS; [4]): 71% and 74%
Population Mitotic Cells (%) (U2OS; [4]): 16% and 13%
Population Normal (%) (U2OS; [4]): 97% and 99%
Population Pyknosed Nuclei (%) (U2OS; [4]): 57% and 34%
Population Tubulin-Different-Phenotype (%) (U2OS; [4]): 100% and 94%
